Results as given in ChEMBL document CHEMBL4673214, “Synthesis and antibacterial bioactivities of cationic deacetyl linezolid amphiphiles” (Eur J Med Chem, 2018).

Tests used:
Escherichia coli [1] = assay: Antibiofilm activity against Escherichia coli ATCC 25922 assessed as inhibition of biofilm formation incubated for 24 hrs by crystal violet staining assay; type: functional
In short: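 Twofold serial dilutions in MHB received 1:1000-diluted exponential-phase bacteria and were incubated 24 h at 37 °C. Wells were rinsed, stained with 0.1% crystal violet for 10 min and dissolved in ethanol, and OD540 was read. MBIC80 was the concentration inhibiting 80% of biofilm formation versus untreated wells, taken from dose-response curves.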

Staphylococcus aureus [2] = assay: Antibacterial activity against Staphylococcus aureus ATCC 29213 assessed as reduction in bacterial measured after 20 passages by CLSI-based broth microdilution method; type: functional
In short: (§1)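 Serial passaging: after each 24 h MIC assay, cells grown at 1/2 MIC were transferred and the MIC assayed again, for 20 passages. Done with S. aureus, E. coli and MRSA. MIC plotted against days of passage. Experiment repeated twice.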

Escherichia coli [3] = assay: Antibiofilm activity against 72 hrs preformed biofilm of Escherichia coli ATCC 25922 assessed as biofilm viability at 64 ug/ml incubated for 24 hrs by […] (reference value: 16.1 log10CFU); type: functional; details: dose 64 µg/ml
In short: (§2)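 E. coli from mid-log phase was diluted to ~10^5 CFU/mL in M9 medium with 0.02% casamino acids and 0.5% glycerol and formed biofilm without shaking for 72 h. Wells were PBS-washed, then treated with 2-128 µg/mL for 24 h at 37 °C; medium-only wells served as control. Cells were released with trypsin-EDTA and plated as tenfold dilutions. Viability was given as log10 CFU/well.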

Staphylococcus aureus [4] = assay: Antibiofilm activity against 24 hrs preformed biofilm of Staphylococcus aureus ATCC 29213 assessed as biofilm viability at 16 ug/ml incubated for 24 hrs by crystal violet staining analysis (reference value: 18.9 1og10CFU); type: functional; details: dose 16 µg/ml
Escherichia coli [5] = assay: Resistance ratio of compound MIC for Escherichia coli ATCC 25922 after 20 passages to compound MIC for Escherichia coli ATCC 25922 after 16 to 20 hrs by CLSI-based broth microdilution method; type: functional; in short: as §1
Staphylococcus aureus [6] = assay: Antibiofilm activity against 24 hrs preformed biofilm of Staphylococcus aureus ATCC 29213 assessed as biofilm viability at 128 ug/ml incubated for 24 hrs by crystal violet staining analysis (reference value: 18.9 1og10CFU); type: functional; details: dose 128 µg/ml
Staphylococcus aureus [7] = assay: Antibiofilm activity against 24 hrs preformed biofilm of Staphylococcus aureus ATCC 29213 assessed as biofilm viability at 8 ug/ml incubated for 24 hrs by crystal violet staining analysis (reference value: 18.9 1og10CFU); type: functional; details: dose 8 µg/ml
[8] = Solubility of the compound in water at room temperature; type: physicochemical; details: buffer
Escherichia coli [9] = assay: Antibiofilm activity against 72 hrs preformed biofilm of Escherichia coli ATCC 25922 assessed as biofilm viability at 8 ug/ml incubated for 24 hrs by […] (reference value: 16.1 log10CFU); type: functional; details: dose 8 µg/ml; in short: as §2
Escherichia coli [10] = assay: Antibiofilm activity against 72 hrs preformed biofilm of Escherichia coli ATCC 25922 assessed as biofilm viability at 4 ug/ml incubated for 24 hrs by […] (reference value: 16.1 log10CFU); type: functional; details: dose 4 µg/ml; in short: as §2

## CCCCCCCCCCCN(C[C@H]1CN(c2ccc(N3CCOCC3)c(F)c2)C(=O)O1)C(=O)[C@@H](N)CCCCN.Cl.Cl
Escherichia coli [1]
  MBIC80: 61.9 µg/mL
  MBIC90: 72.6 µg/mL
Staphylococcus aureus [2]
  MIC: 2 µg/mL
Escherichia coli [3]
  Activity: 6 log10CFU
Staphylococcus aureus [4]
  Activity: 8.7 log10CFU
Escherichia coli [5]
  Ratio: 2
Staphylococcus aureus [6]
  Activity: 4.7 log10CFU
Staphylococcus aureus [7]
  Activity: 9.9 log10CFU
[8]
  solubility: Soluble
Escherichia coli [9]
  Activity: 8 log10CFU
Escherichia coli [10]
  Activity: 8.5 log10CFU
